In brackets after ≈: the same amount, converted by molar mass.
Legend:
Escherichia coli [1] = test: Antibacterial activity against Escherichia coli expressing ToLC mutant assessed as growth inhibiiton after 18 hrs; assay type: functional
How it was run: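 E. coli TolC (efflux-defective) in LB, start OD600 0.03, compounds predissolved in DMSO (max 1% final); serial dilutions, final 0.02–100 µg/mL, each concentration in duplicate. OD read at compound addition and after 18 h at 37 °C, 50 rpm. MIC = lowest concentration with no detectable growth; mean of two independent runs (three if MIC < 10 µg/mL).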

[2] = Inhibition of Escherichia coli RNAP assessed as incorporation of [5,6-3H]UTP preincubated for 10 mins followed by DNA template and ATP, CTP, GTP, UTP, [5,6-3H]UTP addition measured after 10 mins by scintillation counting analysis
How it was run: (§1)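 Purchased E. coli RNAP holoenzyme (1 unit, 0.5 µg) with 40 mM Tris-HCl pH 7.5, 150 mM KCl, 10 mM MgCl2, 10 mM DTT, 0.1% CHAPS, RNase inhibitor and compound in 2% DMSO final, preincubated 10 min at 25 °C. Reaction started with religated pcDNA3.1 template (3500 ng), 400 µM ATP/CTP/GTP, 100 µM UTP and 60 nCi [3H]-UTP, then run 10 min at 37 °C. TCA-precipitated RNA counted by scintillation and compared with DMSO controls.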

Escherichia coli [3] = test: Inhibition of Escherichia coli RNAP assessed as incorporation of [5,6-3H]UTP at 100 uM preincubated for 10 mins followed by DNA template and ATP, CTP, GTP, UTP, [5,6-3H]UTP addition measured after 10 mins by scintillation counting analysis relative to control; how it was run: as §1
Escherichia coli [4] = test: Inhibition of Escherichia coli RNAP assessed as incorporation of [5,6-3H]UTP at 25 uM preincubated for 10 mins followed by DNA template and ATP, CTP, GTP, UTP, [5,6-3H]UTP addition measured after 10 mins by scintillation counting analysis relative to control; how it was run: as §1
Escherichia coli [5] = test: Reduction of resistance frequencies in Escherichia coli expressing ToLC mutant at 2 x MIC after 16 hrs relative to rifampicin, myxopyronin; assay type: functional
How it was run: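 E. coli TolC cell count per mL set by plating dilutions on LB agar and counting colonies. […] Resistance frequency derived from the threshold inoculum at which growth (resistance) appeared.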

[6] = Antibacterial activity against Bacillus subtilis subsp. subtilis assessed as growth inhibiiton after 18 hrs; assay type: functional
How it was run: (§2)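 Broth dilution in LB, start OD600 0.03, compounds predissolved in DMSO (max 1% final), serial dilutions 0.02–100 µg/mL tested in duplicate. Incubation 18 h, 37 °C, 50 rpm (200 rpm for PAO1). OD read at start and after incubation. MIC is the lowest concentration with no detectable growth. Values are means of two independent runs, three if MIC <10 µg/mL.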

Staphylococcus aureus = test: Antibacterial activity against Staphylococcus aureus subsp. aureus Newman assessed as growth inhibiiton after 18 hrs; assay type: functional; how it was run: as §2
Escherichia coli [7] = test: Antibacterial activity against Escherichia coli K-12 assessed as growth inhibiiton after 18 hrs; assay type: functional; conditions: K-12, 18 h; how it was run: as §2
Pseudomonas aeruginosa = test: Antibacterial activity against Pseudomonas aeruginosa PAO1 assessed as growth inhibiiton after 18 hrs; assay type: functional; conditions: PAO1, 18 h; how it was run: as §2

Compound	MIC (Escherichia coli [1]) [µg/mL]	IC50 [2] [µM]	pIC50 [2]	further results
CCN(Cc1ccccc1)C(=O)Nc1cc(-c2ccccc2)sc1C(=O)O	17 (≈ 44.7 µM)	292	3.52	
CC(C)NC(=O)Nc1cc(-c2ccc(Cl)c(Cl)c2)sc1C(=O)O	15 (≈ 40.2 µM)			inhibition (Escherichia coli [3]): 26%
O=C(Nc1ccccc1)Nc1sc2c(c1C(=O)O)CCCCCC2	> 25			inhibition (Escherichia coli [4]): 3%
CCN(Cc1ccccc1)C(=O)Nc1cc(-c2ccc(Cl)c(CCCCNC(=O)OC)c2)sc1C(=O)O	25 (≈ 45.9 µM)	20		
CCN(Cc1ccccc1)C(=O)Nc1cc(-c2cccc([N+](=O)[O-])c2)sc1C(=O)O	22 (≈ 51.7 µM)	80	4.1	
CCN(Cc1ccccc1)C(=O)Nc1cc(-c2ccc(C)cc2)sc1C(=O)O	21 (≈ 53.2 µM)	137	3.86	
CCN(Cc1ccccc1)C(=O)Nc1cc(-c2ccc([N+](=O)[O-])cc2)sc1C(=O)O	23 (≈ 54.1 µM)	73	4.14	
O=C(NCc1ccccc1)Nc1cc(-c2ccc(Cl)c(Cl)c2)sc1C(=O)O	10 (≈ 23.7 µM)	45		
CCN(Cc1ccccc1)C(=O)Nc1cc(-c2cccc(C(F)(F)F)c2)sc1C(=O)O	38 (≈ 84.7 µM)	53	4.28	
CCN(Cc1ccccc1)C(=O)Nc1cc(-c2cccc(Cl)c2)sc1C(=O)O	9 (≈ 21.7 µM)	72	4.14	fold change (FC) (Escherichia coli [5]): >500; MIC [6]: 12 µg/mL (≈ 28.9 µM); MIC (Staphylococcus aureus): 21 µg/mL (≈ 50.6 µM); MIC (Escherichia coli [7]): > 100 µg/mL; MIC (Pseudomonas aeruginosa): > 100 µg/mL
CCCCN(CCc1ccccc1)C(=O)Nc1cc(-c2ccc(Cl)c(Cl)c2)sc1C(=O)O	> 25	7		
O=C(NCCc1ccccc1)Nc1cc(-c2ccc(Cl)c(Cl)c2)sc1C(=O)O	8 (≈ 18.4 µM)	26		MIC [6]: 7 µg/mL (≈ 16.1 µM); MIC (Staphylococcus aureus): 6 µg/mL (≈ 13.8 µM); MIC (Escherichia coli [7]): > 25 µg/mL; MIC (Pseudomonas aeruginosa): > 25 µg/mL
CCN(Cc1ccccc1)C(=O)Nc1cc(-c2ccc(Cl)cc2Cl)sc1C(=O)O	8 (≈ 17.8 µM)	32	4.49	MIC [6]: 10 µg/mL (≈ 22.3 µM); MIC (Staphylococcus aureus): 12 µg/mL (≈ 26.7 µM); MIC (Escherichia coli [7]): > 50 µg/mL; MIC (Pseudomonas aeruginosa): > 50 µg/mL
CC(C)(C)OC(=O)c1c(NC(=O)Nc2ccccc2)sc2c1CCCCCC2	33 (≈ 82.4 µM)			inhibition (Escherichia coli [3]): 4%
CCN(Cc1ccccc1)C(=O)Nc1cc(-c2ccc(C#N)cc2)sc1C(=O)O	25 (≈ 61.7 µM)	133	3.88	
CCCCN(C(=O)Nc1cc(-c2ccc(Cl)c(Cl)c2)sc1C(=O)O)c1ccccc1	> 25	14		
CCCCNC(=O)Nc1cc(-c2ccc(Cl)c(Cl)c2)sc1C(=O)O	13 (≈ 33.6 µM)	91		
CCN(Cc1ccccc1)C(=O)Nc1cc(-c2cc(Cl)ccc2Cl)sc1C(=O)O	9 (≈ 20 µM)	35	4.46	
CCN(Cc1ccccc1)C(=O)Nc1cc(-c2ccc(OC)cc2)sc1C(=O)O	15 (≈ 36.5 µM)	240	3.62	
CCN(Cc1ccccc1)C(=O)Nc1cc(-c2cc(Cl)cc(Cl)c2)sc1C(=O)O		25	4.6	
